Experimental data: PubChem BioAssay AID504383 (The Scripps Research Institute Molecular Screening Center, 2011)
Screen size: about 2,500 compounds; about 1,200 (48%) were called active.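 How the source made its calls: active means mean activation above the low control average plus 3 SD, as set in the primary screen (cut at about 12% in these data); inactive means the rest.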 So high a share suggests a set chosen from earlier hits. The list shows a part of the results.

The molecules below were run against Troponin I, cardiac muscle (Homo sapiens) + Troponin T, cardiac muscle (Homo sapiens) + Troponin C, slow skeletal and cardiac muscles (Homo sapiens) (UniProt P19429+P45379+P63316) (assay: calcium sensitizers of cardiac thin filaments – biochemical, IANBD-TnC fluorescence, triplicate, confirmation (AID 504383;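 further: 0% = DMSO at 0.472 mM calcium and 100% = DMSO at 2.9 mM calcium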)). Settings: IANBD-labeled cardiac RTF, Ca2+ sensitivity fluorescence; at 7.2 µM; stronger effect = higher value; scaled from EC20 to saturating calcium; tested at EC20 calcium, 0.472 mM.
How it was run: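 Assay system: labelled regulated thin filaments / Timing: 15 min at 25 °C / Detection: fluorescence intensity of labelled filaments / Measure: fluorescence gain scaled between EC20 and EC100 calcium controls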

Row | SMILES | activation
1 | CCOC(=O)C1=C(C)N=c2s/c(=C/c3ccc(OCC(=O)O)c(OC)c3)c(=O)n2C1c1ccc(Cl)cc1 (stereo not given) | 16.8% (active)
2 | CCOC(=O)c1sc(-c2ccc(F)cc2)cc1NC(=O)Nc1ccccc1OC | 37.5% (active)
3 | O=C(CCc1ccc(S(=O)(=O)N2CCOCC2)cc1)OCC(=O)c1ccccc1 | 20.7% (active)
4 | O=C(COc1ccc(Cl)cc1[N+](=O)[O-])N1CCCCC1 | 48.7% (active)
5 | C/C(=N/NS(=O)(=O)c1ccccc1)c1ccc(NC(=O)C2CC2)cc1 | 20.7% (active)
6 | COc1ccc(N=Cc2c(O)c3ccccc3n2C(C)=O)cc1 | 13.7% (active)
7 | O=[N+]([O-])c1cc(-c2ccn[nH]2)ccc1Cl | 10.1% (inactive)
8 | N#Cc1c(N)oc(-c2ccccc2)c1-c1ccccc1 | 23.9% (active)
9 | Cc1ccc(C)c(NC(=O)CCN2CCOCC2)c1 | 0.21% (inactive)
10 | CCOc1ccc(NC(=O)C2CC(=O)N=C(N)S2)cc1 (stereo not given) | 4.04% (inactive)
11 | CCOC(=O)COc1c(Cl)cc(C2NC(=S)NC(c3ccccc3)=C2C(C)=O)cc1OC (stereo not given) | 10.2% (inactive)
12 | O=C(NC1CCCCC1)c1cccc2c1C(=O)c1ccc(N3CCC(Cc4ccccc4)CC3)cc1S2(=O)=O | 5.3% (inactive)
13 | CCN(CC)c1ccc(/C=c2/sc3nnc(-c4ccccc4C)n3c2=O)cc1 | 12% (active)
14 | COc1ccc(OCC(=O)OCCNC(=O)c2cccnc2)cc1 | 5.53% (inactive)
15 | CC1(C)CCN2CCC(C)(C)c3c(O)ccc1c32 | 42.4% (active)
16 | CC(OC(=O)/C(C#N)=C/c1ccc(N(C)C)cc1)C(=O)N(C)Cc1ccccc1 (stereo not given) | 18.4% (active)
17 | O=C(CSc1n[nH]c(-c2cccs2)n1)N1CCOCC1 | 3.55% (inactive)
18 | CCN(CC)c1ccc2cc(C(=O)NCc3ccc(F)cc3)c(=N)oc2c1 | 54.1% (active)
19 | CN(C(=O)C1CCC1C(=O)O)c1nc(-c2ccc(Cl)s2)cs1 (stereo not given) | 176% (active)
20 | COc1ccc(CC/C(C)=N\NC(N)=O)cc1 | 16.2% (active)
21 | CC1CCN(c2ccc3c(c2)S(=O)(=O)c2cccc(C(=O)NC4CCCCC4)c2C3=O)CC1 | 1.22% (inactive)
22 | COc1ccc(OC)c(NC(=S)Nc2ccccc2)c1 | 5.57% (inactive)
23 | CC(=O)c1cc(NC(=O)c2ccc(C)cc2)c(=O)oc1/C=C/N(C)C | 54.1% (active)
24 | CCCNS(=O)(=O)c1ccc2c(c1)n(C)c(=O)n2C | 12.4% (active)

Row | SMILES | activation
25 | C[C@H](CO)N1C[C@H](C)[C@@H](CN(C)S(=O)(=O)c2cccs2)Oc2c(NC(=O)Nc3ccc4c(c3)OCO4)cccc2C1=O | 9.29% (inactive)
26 | Cc1cc(C)n2nc(SCC(=O)N(C)Cc3ccccc3)nc2n1 | -3.59% (inactive)
27 | CC(C)(C)OC(=O)NCCCC[C@@H](C(=O)N1CCN(C(=O)OC(C)(C)C)CC1)n1cc(CCC(=O)O)nn1 | 7.02% (inactive)
28 | C=CCN1C(=O)c2ccccc2NC1c1cc(Br)cs1 (stereo not given) | 53.6% (active)
29 | O=C(O)CCC(=O)Nc1cc(C(F)(F)F)cc(C(F)(F)F)c1 | 30.5% (active)
30 | CCN1/C(=C/c2ccc3cc(C)cc(C)c3[n+]2CC)Sc2cc(C)ccc21 | 14.7% (active)
31 | COC(=O)CCCCCN1C(=O)/C(=C\c2ccncc2)SC1=S | 4.31% (inactive)
32 | COc1ccccc1NS(=O)(=O)c1ccccc1C#N | 3.34% (inactive)
33 | Cn1nnnc1SCCOc1ccc(C#N)cc1 | -1.4% (inactive)
34 | CCN(CC(=O)N1CCCC1)S(=O)(=O)c1ccc(OC)cc1 | 262% (active)
35 | Nc1nc(NCc2ccco2)nc(N2CCCCCC2)c1[N+](=O)[O-] | 6.31% (inactive)
36 | CCc1ccccc1NC(=S)NCc1cccn1C | 9.11% (inactive)
37 | N=c1c2c(ncn1Cc1ccco1)Oc1cc(O)ccc1C2c1ccccc1 (stereo not given) | 127% (active)
38 | COc1ccc(O)c(/C=C2/SC(=S)N(Cc3ccccc3)C2=O)c1 | 0.43% (inactive)
39 | Cc1c(O)c(=O)c2ccccc2n1C | 16.4% (active)
40 | CCCCCCCC(=O)Nc1ccc(S(=O)(=O)Nc2nccs2)cc1 | 39.1% (active)
41 | CCN1C(=O)/C(=C/c2ccc(N3CCCC3)cc2)NC1=S | 7.36% (inactive)
42 | Nc1c(C(=O)C2CC2)sc2nc(-c3cccs3)cc(C(F)(F)F)c12 | 18.1% (active)
43 | CC(C)(C)c1ccc(C(=O)N/C(=C\c2cccs2)C(=O)NCc2ccco2)cc1 | 9.9% (inactive)
44 | CN1CCc2c(sc(/N=C/c3ccco3)c2C(N)=O)C1 | 10.3% (inactive)
45 | CCCCNc1ccc2c3c(cccc13)C(=O)N(CCCC)C2=O | 5.54% (inactive)
46 | Cc1cc(C)nc(NC(=O)c2ccc(Cl)c(Cl)c2)n1 | 12.3% (active)
47 | COc1ccccc1N1C(=O)C2C(C(=O)c3ccccc3)=NN(c3ccccc3)C2C1=O (stereo not given) | 11.7% (active)
48 | O=C(CSC1CC(=O)N(c2ccc(C(=O)O)cc2)C1=O)Nc1ccc2ccccc2c1 (stereo not given) | 1.35% (inactive)

Row | SMILES | activation
49 | O=C(NCc1ccc(Cl)cc1)C1CCN(c2cnccn2)CC1 | 68.5% (active)
50 | COC(=O)CN1C(=S)N(c2ccc(OC)cc2)C(=O)/C1=C/c1ccc(N2CCOCC2)cc1 | 11.4% (inactive)
51 | O=c1c2ccccc2nc(SCc2nc(-c3ccccc3)no2)n1-c1ccc(F)cc1 | 2.61% (inactive)
52 | CC1CCCCN1C(=O)Cn1nnc(-c2cccnc2)n1 (stereo not given) | 5.92% (inactive)
53 | COc1ccc(NC(=O)c2cc(C)on2)cc1OC | 6.63% (inactive)
54 | CCN1CCN(C2=CC3=CC(=C(C#N)C#N)CCC3CC2)CC1 (stereo not given) | 0.71% (inactive)
55 | O=C(CC1SC(N2CCCCC2)=NC1=O)Nc1ccc(C(=O)NCc2ccccc2)cc1 (stereo not given) | 9.91% (inactive)
56 | CC/C(=C/c1sc2ccccc2[n+]1CC)SC | 2.73% (inactive)
57 | CC(=O)c1cc2c(cc1N/C(=N/S(=O)(=O)c1ccc(Br)cc1)c1ccccc1)OCO2 | 5.61% (inactive)
58 | CCCOc1ccc(Cn2c(=O)oc3ccc(C)cc32)cc1OC | 23.1% (active)
59 | C=CCNc1nc2c(c(=O)[nH]c(=O)n2C)n1CCCc1ccccc1 | 9.95% (inactive)
60 | CC(=O)c1ccc(S(=O)(=O)Nc2ccc(C(=O)N3CCC3)cc2)cc1 | 1.58% (inactive)
61 | Cc1cc(Cl)ccc1OCC(=O)NCCOc1nc(N2CCOCC2)nc(N2CCOCC2)n1 | 6.88% (inactive)
62 | CCOCCCNS(=O)(=O)c1ccc(NC(=O)c2ccc(OC)c([N+](=O)[O-])c2)cc1 | 9.02% (inactive)
63 | CNC(=O)N(O)C1N(C)C(=O)N(CC(=O)OC)C1(C)C (stereo not given) | 55.3% (active)
64 | Cc1[nH]c(=O)c(C#N)c(C)c1Cl | 9.65% (inactive)
65 | Cn1ncc2c(O/N=C(\N)c3ccc(C(F)(F)F)cc3)ncnc21 | 93.4% (active)
66 | CC(C)c1ccc(NS(=O)(=O)c2cccc3cccnc23)cc1 | 446% (active)
67 | O=C(CCC1CCCN(C(=O)C2=CCCC2)C1)N1CCN(c2ccccn2)CC1 (stereo not given) | 4.61% (inactive)
68 | Cc1ccc(Cn2cc(CCC(=O)O)c3ccccc32)cc1 | 16.7% (active)
69 | O=C1c2ccccc2C(=O)N1c1ccc(Cc2ccncc2)cc1 | 18.1% (active)
70 | COCCNC(=O)CSc1nc(N)c(NC(=O)c2ccccc2F)c(=O)[nH]1 | 11.4% (inactive)
71 | O=C(Cn1c2[n+](c3ccc(C(F)(F)F)cc31)CCCCC2)Nc1ccccc1 | 0.79% (inactive)
72 | Fc1ccc(OCc2nnc(SCCN3CCOCC3)o2)cc1 | 4.25% (inactive)

Row | SMILES | activation
73 | N=C1/C(=C\c2coc3ccccc3c2=O)C(=O)N=C2SC(c3ccncc3)=NN12 | 22.9% (active)
74 | O=C(Nc1ccc(Br)cc1)C(c1ccccc1)c1ccccc1 | 3.94% (inactive)
75 | O=C(NCc1ccco1)c1cccc2c1C(=O)c1ccc(N3CCC(Cc4ccccc4)CC3)cc1S2(=O)=O | 63.9% (active)
76 | O=C(Cn1c(=O)oc2cc(S(=O)(=O)N3CCCC3)ccc21)N1CCc2ccccc2C1 | 10.4% (inactive)
77 | COc1cc(N2CCCC2)c(OC)cc1/C=C(/C#N)c1ccc(Br)cc1 | 12.2% (active)
78 | COc1cccc(C2C=C(c3ccc(Br)s3)Nc3ncnn32)c1OC (stereo not given) | 5.02% (inactive)
79 | CCOC(=O)/C(=C/C=C1\Sc2ccccc2N1CC)C(C)=O | 190% (active)
80 | COc1ccc(OC)c(/C=C2/Sc3ccccc3C2=O)c1 | 5.85% (inactive)
81 | Cc1cc(S(=O)(=O)Nc2c(C)nn(C)c2C)c(Cl)cc1Cl | 10.6% (inactive)
82 | COc1cc(OC)cc(-c2c(-c3cccs3)c3cc(-c4ccc(SC)cc4)ccc3n2C)c1 | 25.8% (active)
83 | CC(C)NC(=O)/C(C#N)=C\c1ccc(N(C)C)o1 | 215% (active)
84 | CCc1ccc(C(=O)NNc2ccccc2F)cc1 | 7.76% (inactive)
85 | Cc1cccc(NC(=O)Cn2cnc3ccc(S(=O)(=O)N4CCC(C)CC4)cc3c2=O)n1 | 8.56% (inactive)
86 | Cc1cccc(N2CCN(C(=O)Cn3nc(Cc4ccncc4)c4ccccc4c3=O)CC2)c1C | 25.3% (active)
87 | Cc1ccc(/C=C2/NC(=O)N(Cc3ccccc3)C2=O)s1 | 2.28% (inactive)
88 | Cc1ccc(Cn2c(Sc3nnc(C)s3)nc3c2c(=O)[nH]c(=O)n3C)cc1 | 108% (active)
89 | CCOC(=O)c1cnc2ccccc2c1Nc1ccc(C(=O)O)cc1 | 161% (active)
90 | O=C1c2ccccc2-c2onc3ccc(Oc4ccccc4)c1c23 | 7.69% (inactive)
91 | CN(/N=C/c1ccc(O)cc1O)c1ncc(C(F)(F)F)cc1Cl | 6.15% (inactive)
92 | CN1CCC[C@@H]1CCNC(=O)c1cccc2c1C(=O)c1ccc(N3CCCC3)cc1S2(=O)=O | -0.88% (inactive)
93 | Cn1cc(Cl)c(-c2nc3ccccc3[nH]2)n1 | 20.4% (active)
94 | O=C(O)CSc1nc2ccccc2nc1Cc1ccccc1F | 413% (active)
95 | CCNC(=S)N/N=C/c1sc(N2CCCCC2)nc1-c1cccs1 | 1.11% (inactive)
